One block for each molecule: values may come before it.
What was measured:
[1] = Ratio of drug uptake in brain to plasma in P-gp knockout mouse at 10 mg/kg, ip at 6 hrs; type: ADME, organism-based; design: dose 10 mg/kg, route intraperitoneal; conditions: brain and plasma, read-out: BPR
How it was run: (§1)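 Dosing was 10 mg/kg IP in MDR1 (P-gp) knockout mice and, identically, in wild-type FVB mice. Brain and plasma levels were taken 6 h after dosing to give a brain-to-plasma ratio.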

Liver microsomes [2] = test: Metabolic stability in human liver microsomes at 1 uM after 60 mins by LC/MS/MS analysis; conditions: 1 h
[3] = Modulation of gamma secretase in CHO-2B7 cells assessed as reduction in amyloid beta 42 level after 5 hrs by MSD ELISA; type: cell-based; conditions: Cricetulus griseus, CHO-2B7, 5 h
[4] = Ratio of drug uptake in brain to plasma in CD1 mouse at 1 mg/kg, iv at 6 hrs; conditions: brain and plasma
[5] = Ratio of drug uptake in brain to plasma in FVB mouse at 10 mg/kg, ip at 6 hrs; type: ADME, organism-based; design: dose 10 mg/kg, route intraperitoneal; conditions: brain and plasma, read-out: BPR; how it was run: as §1
[6] = Modulation of gamma secretase in CHO-2B7 cells assessed as reduction in amyloid beta 40 level after 5 hrs by MSD ELISA; type: cell-based; conditions: Cricetulus griseus, CHO-2B7, 5 h
[7] = Plasma concentration in CD1 mouse at 1 mg/kg, iv at 6 hrs
[8] = Drug uptake in CD1 mouse brain at 1 mg/kg, iv at 6 hrs
[9] = (§2) Metabolic stability in human liver microsomes assessed as compound remaining at 1 uM at 60 mins by LC/MS/MS analysis in absence of NADPH; type: ADME, Microsome; conditions: liver microsomes, read-out: Stability
How it was run: (§3)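 Human liver microsomes were run without NADPH as a qualitative read of susceptibility to enzymatic hydrolysis. The read-out was percent parent remaining at 60 min.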

[10] = Ratio of drug uptake in brain to plasma in rat at 10 mg/kg, po at 6 hrs; type: ADME, organism-based; design: dose 10 mg/kg, route oral; conditions: brain and plasma, read-out: BPR
[11] = Clearance in rat at 3 mg/kg, iv; type: ADME, organism-based; design: dose 3 mg/kg, route intravenous; conditions: in vivo
[12] = Half life in rat at 3 mg/kg, iv; type: ADME, organism-based; design: dose 3 mg/kg, route intravenous; conditions: in vivo
[13] = Cmax in rat at 10 mg/kg, po; type: ADME, organism-based; design: dose 10 mg/kg, route oral; conditions: in vivo
[14] = Oral bioavailability in rat at 10 mg/kg; type: ADME, organism-based; conditions: in vivo
[15] = Volume of distribution in rat at 3 mg/kg, iv; type: ADME, organism-based; design: dose 3 mg/kg, route intravenous; conditions: in vivo
Liver microsomes [16] = test: as §2; type: ADME, Microsome; conditions: microsomes, 1 h, 1 µM; how it was run: as §3
[17] = Drug uptake in CD1 mouse brain at 1 mg/kg, iv at 2 hrs; type: ADME, organism-based; design: dose 1 mg/kg, route intravenous; conditions: read-out: Drug uptake
How it was run: (§4)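 Screen of CNS penetration: CD-1 mice were dosed IV and plasma and brain concentrations were measured. Brain-to-plasma ratio was calculated, mostly at 6 h post dose, with one compound sampled at 2 h.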

[18] = Plasma concentration in CD1 mouse at 1 mg/kg, iv at 2 hrs; type: ADME, organism-based; design: dose 1 mg/kg, route intravenous; how it was run: as §4
[19] = Ratio of drug uptake in brain to plasma in CD1 mouse at 1 mg/kg, iv at 2 hrs; type: ADME, organism-based; design: dose 1 mg/kg, route intravenous; conditions: brain and plasma, read-out: BPR; how it was run: as §4
Mus musculus [20] = test: Antialzheimer activity in CD1 mouse assessed as reduction in amyloid beta 42 level at 100 mg/kg, ip at 6 hrs relative to vehicle-treated control; type: functional; design: scale not given: the % may be the effect or the level left; conditions: route intraperitoneal
How it was run: (§5)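 CD-1 mice received a single IP or PO dose (n = 12 per group) and were sampled at 6 h. Plasma and brain drug concentrations were measured in μM. Aβ42, Aβ40 and Aβ38 in brain homogenate are expressed as percent lowering versus vehicle. Statistical significance was assessed against vehicle.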

[21] = Drug uptake in CD1 mouse brain at 30 mg/kg, ip at 6 hrs; type: ADME, organism-based; design: dose 30 mg/kg, route intraperitoneal; conditions: read-out: Drug uptake; how it was run: as §5
[22] = Ratio of drug uptake in brain to plasma in CD1 mouse at 30 mg/kg, po at 6 hrs; conditions: brain and plasma
SUP-T1 = test: Inhibition of notch-mediated NICD release in human SUP-T1 cells at 4 uM after 18 hrs by immunoblotting assay; type: cell-based
[23] = Plasma concentration in CD1 mouse at 100 mg/kg, ip at 6 hrs; type: ADME, organism-based; design: dose 100 mg/kg, route intraperitoneal; how it was run: as §5
Mus musculus [24] = test: Antialzheimer activity in CD1 mouse assessed as reduction in amyloid beta 38 level at 30 mg/kg, ip at 6 hrs relative to vehicle-treated control; type: functional; design: scale not given: the % may be the effect or the level left; conditions: route intraperitoneal; how it was run: as §5
CHO [25] = test: Modulation of gamma secretase in CHO cells expressing human APP assessed as amyloid beta (1 to 42) level at 3 uM after 6 hrs by LC/MS/MS analysis (reference value: 0.6 ng); type: cell-based; conditions: Cricetulus griseus
How it was run: (§6)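 Cells were treated at 3 μM or 2 μM. Secreted Aβ peptides (Aβ37, 38, 39, 40, 42) were quantified by immunoprecipitation followed by LC/MS/MS. Changes are expressed relative to vehicle-treated cells.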

Mus musculus [26] = test: Antialzheimer activity in CD1 mouse assessed as reduction in amyloid beta 38 level at 100 mg/kg, ip at 6 hrs relative to vehicle-treated control; type: functional; design: scale not given: the % may be the effect or the level left; conditions: route intraperitoneal; how it was run: as §5
CHO [27] = test: Modulation of gamma secretase in CHO cells expressing human APP assessed as reduction amyloid beta (1 to 38) level at 3 uM after 6 hrs by LC/MS/MS analysis relative to control; type: cell-based; design: scale not given: the % may be the effect or the level left; conditions: Cricetulus griseus; how it was run: as §6
Mus musculus [28] = test: Antialzheimer activity in CD1 mouse assessed as reduction in amyloid beta 42 level at 30 mg/kg, ip at 6 hrs relative to vehicle-treated control; type: functional; design: scale not given: the % may be the effect or the level left; conditions: route intraperitoneal; how it was run: as §5
in vivo [29] = conditions: CD1, mouse, po, 30 mg/kg
[30] = Inhibition of gamma secretase in CHO-2B7 cells assessed as reduction in total amyloid beta level after 5 hrs by MSD ELISA; type: cell-based; conditions: Cricetulus griseus, CHO-2B7, 5 h
CHO [31] = test: Modulation of gamma secretase in CHO cells expressing human APP assessed as amyloid beta (1 to 40) level at 3 uM after 6 hrs by LC/MS/MS analysis (reference value: 10.2 ng); type: cell-based; conditions: Cricetulus griseus; how it was run: as §6
[32] = Half life in CD1 mouse at 1 mg/kg, iv; conditions: in vivo
CHO [33] = test: Modulation of gamma secretase in CHO cells expressing human APP assessed as increase in amyloid beta (1 to 37) level at 3 uM after 6 hrs by LC/MS/MS analysis relative to control; type: cell-based; conditions: Cricetulus griseus; how it was run: as §6
Mus musculus [34] = test: Antialzheimer activity in CD1 mouse assessed as reduction in amyloid beta 40 level at 100 mg/kg, ip at 6 hrs relative to vehicle-treated control; type: functional; design: scale not given: the % may be the effect or the level left; conditions: route intraperitoneal; how it was run: as §5
[35] = Modulation of gamma secretase in CHO-2B7 cells assessed as reduction in amyloid beta 38 level after 5 hrs by MSD ELISA; type: cell-based; conditions: Cricetulus griseus, CHO-2B7, 5 h
CHO [36] = test: Modulation of gamma secretase in CHO cells expressing human APP assessed as increase in amyloid beta (1 to 39) level at 3 uM after 6 hrs by LC/MS/MS analysis relative to control; type: cell-based; conditions: Cricetulus griseus; how it was run: as §6
[37] = Volume of distribution in CD1 mouse at 1 mg/kg, iv; conditions: in vivo
[38] = Drug uptake in CD1 mouse brain at 100 mg/kg, ip at 6 hrs; type: ADME, organism-based; design: dose 100 mg/kg, route intraperitoneal; conditions: read-out: Drug uptake; how it was run: as §5
in vivo [39] = conditions: CD1, mouse, po, 30 mg/kg; remark: listed apart in the source
[40] = Clearance in CD1 mouse at 1 mg/kg, iv; conditions: in vivo
Mus musculus [41] = test: Antialzheimer activity in CD1 mouse assessed as reduction in amyloid beta 40 level at 30 mg/kg, ip at 6 hrs relative to vehicle-treated control; type: functional; design: scale not given: the % may be the effect or the level left; conditions: route intraperitoneal; how it was run: as §5
[42] = Plasma concentration in CD1 mouse at 30 mg/kg, ip at 6 hrs; type: ADME, organism-based; design: dose 30 mg/kg, route intraperitoneal; how it was run: as §5

Kp at 6 h [1]: 3.1
Stability (Liver microsomes [2]): Stable
IC50 [3]: 0.091 µM
Kp at 6 h [4]: 0.04
Kp at 6 h [5]: 0.035
IC50 [6]: 5.4 µM
concentration at 6 h [7]: 274 nM
concentration at 6 h [8]: 11 nM
SMILES: CC(C)[C@@H](OC(=O)N1CCC1)[C@H]1C[C@@H](C)[C@H]2[C@H](O1)[C@H](O)[C@@]1(C)[C@@H]3CC[C@H]4C(C)(C)[C@@H](OC(=O)N(C)C5CN(C)C5)CC[C@@]45C[C@@]35CC[C@]21C

SMILES: C[C@@H]1C[C@H]([C@H](O)C(C)(C)O)O[C@H]2[C@H]1[C@@]1(C)CC[C@@]34C[C@@]35CC[C@H](O[C@H]3CN([C@H]6CCNC6=O)CCO3)C(C)(C)[C@@H]5CC[C@H]4[C@]1(C)[C@H]2O
remaining at 1 h, 1 µM [9]: 85%
Kp at 6 h [10]: 0.09
clearance [11]: 9.67 mL/min/kg
IC50 [3]: ≥ 20 µM
half-life [12]: 5 h
Cmax [13]: 2200 nM
bioavailability [14]: > 100%
Vd [15]: 3.1 L/kg

Stability (Liver microsomes [16]): 123%
Stability (Liver microsomes [2]): Stable
IC50 [3]: 0.26 µM
concentration at 2 h [17]: 30 nM
concentration at 2 h [18]: 326 nM
IC50 [6]: 7.9 µM
Kp at 2 h [19]: 0.09
SMILES: CC(C)[C@@H](OC(=O)N1CCC1)[C@H]1C[C@@H](C)[C@H]2[C@H](O1)[C@H](O)[C@@]1(C)[C@@H]3CC[C@H]4C(C)(C)[C@@H](O[C@H]5CNCCO5)CC[C@@]45C[C@@]35CC[C@]21C

concentration at 6 h [21]: 1600 nM
Kp at 6 h [22]: 0.4
Stability (Liver microsomes [2]): Stable
concentration at 6 h [23]: 12000 nM
IC50 [3]: 0.27 µM
Kp at 6 h [4]: 0.26
Cmax (in vivo [29]): 3600 nM
IC50 [30]: 12 µM
half-life [32]: 2.5 h
IC50 [35]: 0.38 µM
Vd [37]: 0.42 L/kg
concentration at 6 h [38]: 23000 nM
bioavailability (in vivo [39]): 19%
clearance [40]: 4.83 mL/min/kg
IC50 [6]: 9.9 µM
concentration at 6 h [42]: 2200 nM
concentration at 6 h [7]: 35 nM
concentration at 6 h [8]: 9 nM
SMILES: CCO[C@@H]([C@H]1C[C@@H](C)[C@H]2[C@H](O1)[C@H](O)[C@@]1(C)[C@@H]3CC[C@H]4C(C)(C)[C@@H](O[C@H]5CN(CCOC)CCO5)CC[C@@]45C[C@@]35CC[C@]21C)C(C)(C)O
Activity (Mus musculus [20]): 46%
inhibition (SUP-T1): 0%
Activity (Mus musculus [24]): 4%
Activity (CHO [25]): Below limit of detection
Activity (Mus musculus [26]): 31%
Activity (CHO [27]): 58%
Activity (Mus musculus [28]): 7%
Activity (CHO [31]): 6.2 ng
Activity (CHO [33]): 50%
Activity (Mus musculus [34]): 30%
Activity (CHO [36]): 310%
Activity (Mus musculus [41]): 8%

Source: ChEMBL document CHEMBL2203235, “Optimization of a natural product-based class of γ-secretase modulators” (J Med Chem, 2012)
